Measured values: ChEMBL document CHEMBL1671650, “In vitro activity and preclinical profile of TMC435350, a potent hepatitis C virus protease inhibitor” (Antimicrob Agents Chemother, 2009)
Calls of active or inactive are those of the source.

How the values were obtained:
West Nile virus = assay: Antiviral activity against West Nile virus NY99/1 infected in green monkey Vero cells inhibition of virus-induced cytopathic effect at 10 to 100 uM; format: functional, organism-based
Summary of the method: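 Cytopathic effect inhibition assay: BVDV-NADL in MDCK cells; WNV-NY99/1 in Vero cells. Highest concentration tested 10 to 100 μM.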

[1] = Ratio of AUC (0 to 31 hrs) in Sprague-Dawley rat liver to AUC (0 to 31 hrs) in Sprague-Dawley rat plasma at 40 mg/kg, po administered as single dose; format: ADME, organism-based; set-up: dose 40 mg/kg, route oral; conditions: read-out: Ratio AUC
Summary of the method: (§1)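 Male specific-pathogen-free Sprague-Dawley rats (200–300 g), three per group, single gastric intubation at 2 ml/kg of a vitamin E TPGS–PEG 400 solution; food and water ad libitum. Plasma sampled 30 min to 31 h; tissues dissected from oral groups. LC-MS/MS (LLOQ 1 ng/ml plasma, 5 ng/g tissue); noncompartmental analysis; ratios from mean of three rats.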

[2] = Cmax in Sprague-Dawley rat plasma at 40 mg/kg, po upto 31 hrs by liquid chromatography-tandem mass spectrometry; format: ADME, organism-based; set-up: dose 40 mg/kg, route oral
Summary of the method: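 Male SPF Sprague-Dawley rats (200–300 g), three per group. Oral gavage at 40 mg/kg (2 ml/kg) in TPGS–PEG400 solution. Plasma sampled 0.5–31 h, measured by LC-MS/MS (LLOQ 1 ng/ml). Noncompartmental analysis.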

Hepatitis C virus [3] = assay: Antiviral activity against Hepatitis C virus in presence of 40 mg/ml human serum albumin
[4] = AUC (0 to infinity) in Sprague-Dawley rat at 4 mg/kg, iv; format: ADME, organism-based; set-up: time infinity, dose 4 mg/kg, route intravenous; conditions: plasma
Summary of the method: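 Male specific-pathogen-free Sprague-Dawley rats (200-300 g), n = 3; single slow tail-vein bolus of 20% 2-hydroxypropyl-β-cyclodextrin formulation (pH 8.0) at 2 ml/kg. Plasma sampled from orbital plexus at 7 min, 20 min, 1, 3, 8, 24 and 31 h; LC-MS/MS (LLOQ 1 ng/ml); noncompartmental analysis of individual plasma profiles.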

Hepatitis C virus [5] = assay: microbe, parasite or virus in culture
Hepatitis C virus [6] = assay: Inhibition of HCV 1b isolate con1 NS3/4A protease using RetS1 as a substrate by fluorescence resonance energy transfer cleavage assay
Hepatitis C virus [7] = assay: microbe, parasite or virus in culture; remark: listed apart in the source
[8] = Ratio of AUC (0 to 31 hrs) in Sprague-Dawley rat large intestine to AUC (0 to 31 hrs) in Sprague-Dawley rat plasma at 40 mg/kg, po administered as single dose; format: ADME, organism-based; set-up: dose 40 mg/kg, route oral; conditions: read-out: Ratio AUC; summary of the method: as §1
Hepatitis C virus [9] = assay: Antiviral activity against HCV 1b infected in human HuH7 cells assessed as log reduction in viral RNA level at 5 nM after 9 days by qRT-PCR; format: functional, organism-based; conditions: Hepacivirus hominis, genotype 1b, Huh-7
Summary of the method: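 Nine-day assay: replicon cells at 500 cells/well without G418, compound alone or with IFN-α. Medium with compounds refreshed every 3 days; cells harvested on days 3, 6 and 9 at 37°C, 5% CO2. HCV RNA measured by qRT-PCR and normalized to RPL13A.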

[10] = Ratio of AUC (0 to 31 hrs) in Sprague-Dawley rat adrenal gland to AUC (0 to 31 hrs) in Sprague-Dawley rat plasma at 40 mg/kg, po administered as single dose; format: ADME, organism-based; set-up: dose 40 mg/kg, route oral; summary of the method: as §1
[11] = AUC (0 to infinity) in Sprague-Dawley rat at 40 mg/kg, po; format: ADME, organism-based; set-up: dose 40 mg/kg, route oral; conditions: plasma, read-out: AUBC
Summary of the method: (§2)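 Male specific-pathogen-free Sprague-Dawley rats (200-300 g), three per group; single gastric intubation of vitamin E TPGS-polyethylene glycol 400 solution at 2 ml/kg. Plasma taken from orbital plexus at 0.5, 1, 2, 4, 8, 24 and 31 h; LC-MS/MS (LLOQ 1 ng/ml); noncompartmental analysis; rats fed and watered ad libitum.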

Cathepsin S = Cathepsin S (Homo sapiens, UniProt P25774); assay: Inhibition of human cathepsin S in human JY cells assessed as p10 accumulation by fluorescence-based assay; format: cell-based
Summary of the method: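 Cellular cathepsin S assay in the human JY B-cell line, read as invariant chain degradation (p10 fragment accumulation). Top concentration 10 μM.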

[12] = Ratio of AUC (0 to 31 hrs) in Sprague-Dawley rat lung to AUC (0 to 31 hrs) in Sprague-Dawley rat plasma at 40 mg/kg, po administered as single dose; format: ADME, organism-based; set-up: dose 40 mg/kg, route oral; summary of the method: as §1
[13] = Half life (8 to 24 hrs) in Sprague-Dawley rat plasma at 4 mg/kg, iv; format: ADME, organism-based; set-up: dose 4 mg/kg, route intravenous
Summary of the method: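 Male SPF Sprague-Dawley rats (200–300 g), n=3. Single slow i.v. tail-vein bolus at 4 mg/kg (2 ml/kg) in 20% hydroxypropyl-β-cyclodextrin, pH 8.0. Plasma sampled 7 min to 31 h, measured by LC-MS/MS (LLOQ 1 ng/ml). Noncompartmental analysis.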

[14] = Cytotoxicity against human MRC5 cells after 3 to 4 days by resazurin proliferation assay; format: cell-based
Summary of the method: (§3)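 Human cell lines in DMEM with 10% heat-inactivated FBS and 2 mM L-glutamine (replicon cells plus 0.75 mg/ml G418 in maintenance). Exposed to compound for 3 to 4 days; resazurin fluorescence read-out. CC50 from inhibition curves.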

[15] = Ratio of AUC (0 to 31 hrs) in Sprague-Dawley rat small intestine to AUC (0 to 31 hrs) in Sprague-Dawley rat plasma at 40 mg/kg, po administered as single dose; format: ADME, organism-based; set-up: dose 40 mg/kg, route oral; conditions: read-out: Ratio AUC; summary of the method: as §1
[16] = Inhibition of HCV 1a H77 NS3/4A protease using RetS1 as a substrate by fluorescence resonance energy transfer cleavage assay
[17] = Cytotoxicity against human MT4 cells after 3 to 4 days by resazurin proliferation assay; format: cell-based; summary of the method: as §3
Hepatitis C virus [18] = assay: Antiviral activity against HCV 1a H77 infected in human HuH7 cells assessed as viral RNA level after 72 hrs by quantitative reverse transcriptase PCR; format: functional, organism-based, Hepacivirus hominis; conditions: genotype 1a H77, Huh-7, 72 h
Summary of the method: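 Replicon cells (Huh7-Luc at 3,000/well; con1b S2204I or 1a H77 P1496L/S2204I at 6,000/well) exposed to a dilution range for 72 h in 0.5% DMSO without G418. Lysates reverse transcribed 30 min at 42°C with an HCV 5′UTR primer and an RPL13A control. Inhibition from threshold-cycle difference versus mock; EC50 taken from the dose-response curve.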

Hepatitis C virus [19] = assay: Antiviral activity against Hepatitis C virus in presence of 1 mg/ml alpha-1 acid glycoprotein and 40 mg/ml human serum albumin
HepG2 = assay: Cytotoxicity against human HepG2 cells upto 42 uM after 3 to 4 days by resazurin proliferation assay; format: cell-based; summary of the method: as §3
[20] = test system: Respiratory syncytial virus; assay: Antiviral activity against Respiratory syncytial virus infected in human HeLa cells at 10 to 100 uM; format: functional, organism-based
Summary of the method: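 RSV (LO strain) in HeLa/M cells, tetrazolium-based colorimetric read-out. Highest concentration tested 10 to 100 μM.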

[21] = Cytotoxicity against human Saos2 cells after 3 to 4 days by resazurin proliferation assay; format: cell-based, SAOS-2; summary of the method: as §3
[22] = AUC (0 to 24 hrs) in Sprague-Dawley rat at 40 mg/kg, po; format: ADME, organism-based; set-up: time < 24 hr, dose 40 mg/kg, route oral; conditions: plasma; summary of the method: as §2
Hepatitis C virus [23] = assay: microbe, parasite or virus in culture; remark: listed apart in the source
Hepatitis C virus [24] = assay: Antiviral activity against Hepatitis C virus 1b infected in human HuH7 cells assessed as viral RNA level after 72 hrs by luciferase reporter gene assay; format: functional, organism-based, Hepacivirus hominis; conditions: genotype 1b, Huh-7, 72 h
Summary of the method: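 Huh7-Luc cells carrying a genotype 1b con1 subgenomic replicon (clone ET, firefly luciferase, adaptive mutations E1202G/T1280I/K1846T). 2,500 cells/well, serial dilutions, 0.5% DMSO final, no G418. Luciferase signal read after 72 h; EC50 taken from the dose-response curve relative to medium control.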

Cathepsin S, sequence (P25774 whole entry, the tested form may be a part): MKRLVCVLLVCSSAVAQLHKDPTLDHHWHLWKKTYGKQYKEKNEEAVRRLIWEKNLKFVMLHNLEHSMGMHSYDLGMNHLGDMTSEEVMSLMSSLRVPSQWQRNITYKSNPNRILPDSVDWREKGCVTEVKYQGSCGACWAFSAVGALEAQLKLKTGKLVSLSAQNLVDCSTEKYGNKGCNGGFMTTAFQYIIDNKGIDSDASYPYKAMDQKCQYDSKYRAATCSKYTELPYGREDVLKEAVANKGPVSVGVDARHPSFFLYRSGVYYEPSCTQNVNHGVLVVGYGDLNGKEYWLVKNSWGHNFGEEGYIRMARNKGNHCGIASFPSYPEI

With `COc1ccc2c(O[C@@H]3C[C@H]4C(=O)N[C@]5(C(=O)NS(=O)(=O)C6CC6)C[C@H]5/C=C\CCCCN(C)C(=O)[C@@H]4C3)cc(-c3nc(C(C)C)cs3)nc2c1C` [SIMEPREVIR] the Activity (West Nile virus) was “inactive”, the Kp [1] was 39 and the Cmax [2] was 1430 ng/mL. It also gave an EC50 (Hepatitis C virus [3]) of 14.1 nM, an AUC(0-inf) [4] of 1750 ng·h/mL and an EC50 ratio (Hepatitis C virus [5]) of 1.4. It also gave a Ki (Hepatitis C virus [6]) of 0.4 nM, an EC50 ratio (Hepatitis C virus [7]) of 1.8 and a Kp [8] of 29. The Activity (Hepatitis C virus [9]) was “Active”, the Kp [10] was 0.5 and the AUC [11] was 7750 ng·h/mL. It also gave an IC50 (Cathepsin S) of 800 nM, a Kp [12] of 0.5 and a half-life [13] of 4 h. The CC50 [14] was 16000 nM, the Kp [15] was 128 and the Ki [16] was 0.5 nM. It also gave a CC50 [17] of 16000 nM, an EC50 (Hepatitis C virus [18]) of 28.4 nM and an EC90 (Hepatitis C virus [18]) of 120 nM. The EC50 (Hepatitis C virus [19]) was 14.6 nM, the Activity (HepG2) was “Non-toxic” and the Activity [20] was “inactive”. The CC50 [21] was 16000 nM, the AUC(0-t) at 24 h [22] was 7740 ng·h/mL and the EC50 ratio (Hepatitis C virus [23]) was 1.4. For the same compound, the EC50 (Hepatitis C virus [24]) was 8.1 nM and the EC90 (Hepatitis C virus [24]) was 23.6 nM.
